Measured values: ChEMBL document CHEMBL1641400, “Synthesis of essramycin and comparison of its antibacterial activity” (J Nat Prod, 2010)
Values after ≈ are worked out from the molar mass of the structure shown. Active and inactive are the calls of the source. No cut-off for these calls is given here.

Tests used:
[1] = Kinetic solubility in phosphate buffer at pH 7.4; assay type: physicochemical
[2] = Thermodynamic solubility in phosphate buffer at pH 7.4 after 72 hrs; assay type: physicochemical; conditions: read-out: Therm_solubility
[3] = Protein binding in LB assay broth (above 30 kDa) by ultra filtration method; assay type: ADME; conditions: read-out: PB (converted)
[4] = Kinetic solubility in water; assay type: physicochemical
[5] = Thermodynamic solubility in water after 72 hrs; assay type: physicochemical; conditions: read-out: Therm_solubility
[6] = test system: Staphylococcus aureus; assay: Antibacterial activity against methicillin-susceptible Staphylococcus aureus ATCC 25923 up to 64 ug/ml after 24 hrs by broth dilution assay; assay type: functional, organism-based
How it was run: (§1)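 Triplicate broth microdilution in LB and MH broths. Overnight LB cultures were diluted 40-fold into fresh broth and shaken 1 h at 37 °C to mid-log (OD600 ≈ 0.6). They were then diluted to 5 × 10⁵ cfu/mL into 2-fold serial dilutions from 64 to 0.03 µg/mL (≤1.28% DMSO) and held 24 h at 37 °C. MIC is the lowest concentration with no visible growth. Tetracycline, vancomycin and colistin served as positive controls.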

[7] = test system: Enterococcus faecalis; assay: Antibacterial activity against Enterococcus faecalis VanB ATCC 51299 up to 64 ug/ml after 24 hrs by broth dilution assay; assay type: functional, organism-based; how it was run: as §1
[8] = test system: Escherichia coli; assay: Antibacterial activity against Escherichia coli ATCC 25922 up to 64 ug/ml after 24 hrs by broth dilution assay; assay type: functional, organism-based; how it was run: as §1
[9] = test system: Klebsiella pneumoniae; assay: Antibacterial activity against Klebsiella pneumoniae ATCC 700603 up to 64 ug/ml after 24 hrs by broth dilution assay; assay type: functional, organism-based; how it was run: as §1
[10] = test system: Pseudomonas aeruginosa; assay: Antibacterial activity against Meropenem-resistant Pseudomonas aeruginosa up to 64 ug/ml after 24 hrs by broth dilution assay; assay type: functional, organism-based
How it was run: (§2)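 Triplicate broth microdilution in LB and in MH broth. Overnight LB cultures diluted 40-fold into fresh broth, shaken 1 h at 37 °C to mid-log (OD600 ≈ 0.6), then diluted to 5 × 10⁵ cfu/mL. Added to 2-fold serial dilutions, 64 to 0.03 µg/mL, with DMSO at most 1.28%. Incubated 24 h at 37 °C; MIC is the lowest concentration with no visible growth. Tetracycline, vancomycin and colistin served as positive controls.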

[11] = test system: Acinetobacter baumannii; assay: Antibacterial activity against Meropenem-resistant Acinetobacter baumannii up to 64 ug/ml after 24 hrs by broth dilution assay; assay type: functional, organism-based; how it was run: as §2
[12] = test system: Staphylococcus aureus; assay: Antibacterial activity against methicillin-susceptible Staphylococcus aureus ATCC 25923 after 24 hrs by disc diffusion assay; assay type: functional, organism-based
How it was run: (§3)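 LB broth cultures were grown to mid-log (OD600 ≈ 0.6) as for broth MIC and streaked as lawns on LB agar. Sterile filter paper discs were loaded with 10 µL of 2-fold serial dilutions (32 to 1 µg/mL) and placed on the lawns. Inhibition zones were measured after 24 h at 37 °C.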

[13] = test system: Enterococcus faecalis; assay: Antibacterial activity against Enterococcus faecalis VanB ATCC 51299 after 24 hrs by disc diffusion assay; assay type: functional, organism-based; how it was run: as §3
[14] = test system: Escherichia coli; assay: Antibacterial activity against Escherichia coli ATCC 25922 after 24 hrs by disc diffusion assay; assay type: functional, organism-based; how it was run: as §3
[15] = test system: Klebsiella pneumoniae; assay: Antibacterial activity against Klebsiella pneumoniae ATCC 700603 after 24 hrs by disc diffusion assay; assay type: functional, organism-based; how it was run: as §3
[16] = test system: Pseudomonas aeruginosa; assay: Antibacterial activity against Meropenem-resistant Pseudomonas aeruginosa after 24 hrs by disc diffusion assay; assay type: functional, organism-based
How it was run: (§4)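 LB-broth overnight cultures diluted 40-fold into fresh LB, shaken 1 h at 37 °C, to mid-log (OD600 ≈ 0.6). Lawn streaked on LB agar. Sterile filter-paper discs loaded with 10 µL of 2-fold serial dilutions, 32 to 1 µg/mL. Discs placed on plates, 24 h at 37 °C, then zone of inhibition measured.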

[17] = test system: Acinetobacter baumannii; assay: Antibacterial activity against Meropenem-resistant Acinetobacter baumannii after 24 hrs by disc diffusion assay; assay type: functional, organism-based; how it was run: as §4
[18] = test system: Staphylococcus aureus; assay: Antibacterial activity against methicillin-susceptible Staphylococcus aureus ATCC 25923 compound formulated with carboxymethylcellulose; assay type: functional, organism-based
[19] = test system: Escherichia coli; assay: Antibacterial activity against Escherichia coli ATCC 25922 compound formulated with carboxymethylcellulose; assay type: functional, organism-based
[20] = test system: Pseudomonas aeruginosa; assay: Antibacterial activity against Pseudomonas aeruginosa ATCC 10145 compound formulated with carboxymethylcellulose; assay type: functional, organism-based
[21] = test system: Bacillus subtilis; assay: Antibacterial activity against Bacillus subtilis ATCC 6051 compound formulated with carboxymethylcellulose; assay type: functional, organism-based
[22] = test system: HepG2; assay: Cytotoxicity against human HepG2 cells after 24 hrs by MTT assay; assay type: cell-based; conditions: HepG2, 24 h
[23] = test system: HEK293; assay: Cytotoxicity against HEK293 cells after 24 hrs by MTT assay; assay type: cell-based; conditions: Homo sapiens, HEK293, 24 h

Cc1cc(=O)n2nc(CC(=O)c3ccccc3)[nH]c2n1 [ESSRAMYCIN]
solubility kinetic [1]: 150 µg/mL (≈ 559 µM)
solubility thermodynamic at 72 h [2]: 898 µg/mL (≈ 3350 µM)
fraction unbound [3]: 0.93
solubility kinetic [4]: 150 µg/mL (≈ 559 µM)
solubility thermodynamic at 72 h [5]: 175 µg/mL (≈ 652 µM)

Cc1cc(=O)n2nc(CC(=O)c3ccccc3)nc2[nH]1 [ESSRAMYCIN]
inhibition [6]: inactive
inhibition [7]: inactive
inhibition [8]: inactive
inhibition [9]: inactive
inhibition [10]: inactive
inhibition [11]: inactive
inhibition [12]: inactive
inhibition [13]: inactive
inhibition [14]: inactive
inhibition [15]: inactive
inhibition [16]: inactive
inhibition [17]: inactive
inhibition [18]: inactive
inhibition [19]: inactive
inhibition [20]: inactive
inhibition [21]: inactive
IC50 [22]: > 200 µM
IC50 [23]: > 200 µM
